Assay results published in ChEMBL document CHEMBL4396941, “Design, synthesis and biological evaluation of benzamide derivatives as novel NTCP inhibitors that induce apoptosis in HepG2 cells” (Bioorg Med Chem Lett, 2019).
The source made the active and inactive calls. No cut-off for these calls is given here.

Experiments:
Hepatitis B virus [1] = assay: Antiviral activity against hepatitis B virus infected in human HepG2.2.15 cells assessed as HBsAg secretion at 5 uM incubated for 9 days by ELISA (reference value: 8.41+/- 0.54 ng/ml); assay type: functional
HepG2 [2] = assay: Antiproliferative activity against human HepG2 cells assessed as inhibition of cell growth incubated for 24 hrs by MTT assay; assay type: functional, cell-based; conditions: HepG2, 24 h
Method in brief: (§1)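 HepG2 cells exposed to a range of concentrations for the stated times, then inhibition rate measured by MTT.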

Hepatitis B virus [3] = assay: Antiviral activity against hepatitis B virus infected in human HepG2.2.15 cells assessed as reduction in HBeAg secretion at 5 uM incubated for 9 days by ELISA (reference value: 25.13 +/- 1.93 ng/ml); assay type: functional
[4] = target: T1, Hepatic sodium/bile acid cotransporter (Homo sapiens, UniProt Q14973); assay: Inhibition of NTCP in human hepatocytes; assay type: cell-based
T1 sequence (Q14973 whole entry): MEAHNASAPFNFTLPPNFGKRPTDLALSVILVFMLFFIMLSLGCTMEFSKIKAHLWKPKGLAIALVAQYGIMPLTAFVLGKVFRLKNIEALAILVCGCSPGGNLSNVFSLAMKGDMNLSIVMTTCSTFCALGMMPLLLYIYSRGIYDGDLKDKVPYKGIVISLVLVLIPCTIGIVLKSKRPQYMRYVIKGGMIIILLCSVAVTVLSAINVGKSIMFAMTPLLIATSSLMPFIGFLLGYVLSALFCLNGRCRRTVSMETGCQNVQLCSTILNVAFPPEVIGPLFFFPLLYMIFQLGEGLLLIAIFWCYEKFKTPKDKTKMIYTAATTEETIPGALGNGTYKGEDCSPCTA

[5] = target: T1, Hepatic sodium/bile acid cotransporter; assay: Inhibition of NTCP in human hepatocytes assessed as reduction in Na+-dependent [3H]taurocholate uptake measured at 45s following compound addition by liquid scintillation counting method; assay type: cell-based
[6] = target: T1, Hepatic sodium/bile acid cotransporter; assay: Inhibition of human recombinant NTCP expressed in CHO cells assessed as reduction in [3H]taurocholate uptake incubated for 2 mins by scintillation counting method; assay type: cell-based
Hepatitis B virus [7] = assay: Antiviral activity against hepatitis B virus infected in human HepG2.2.15 cells assessed as reduction in HBV DNA level incubated for 9 days by real time-PCR analysis; assay type: functional, organism-based
HepG2 [8] = assay: Antiproliferative activity against human HepG2 cells assessed as inhibition of cell growth incubated for 48 hrs by MTT assay; assay type: functional, cell-based; conditions: HepG2, 48 h; method in brief: as §1
HepG2 [9] = assay: Induction of cell morphological changes in human HepG2 cells assessed as condensed chromatin at 2.5 to 10 uM incubated for 24 hrs by Hoechst 33258 staining based fluorescence microscopy; assay type: functional
Method in brief: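 HepG2 cells treated 24 h at several concentrations, stained with Hoechst 33258, chromatin morphology examined by fluorescence microscopy.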

HepG2 [10] = assay: Induction of apoptosis in human HepG2 cells assessed as early apoptotic cells at 5 uM incubated for 24 hrs by annexin -V/propidium iodide staining based flow cytometry (reference value: 2.23%); assay type: functional
HepG2 [11] = assay: Induction of apoptosis in human HepG2 cells assessed as late apoptotic cells at 10 uM incubated for 24 hrs by annexin -V/propidium iodide staining based flow cytometry (reference value: 4.72%); assay type: functional
HepG2 [12] = assay: Induction of apoptosis in human HepG2 cells assessed as early apoptotic cells at 2.5 uM incubated for 24 hrs by annexin -V/propidium iodide staining based flow cytometry (reference value: 2.23%); assay type: functional
HepG2 [13] = assay: Induction of apoptosis in human HepG2 cells assessed as late apoptotic cells at 2.5 uM incubated for 24 hrs by annexin -V/propidium iodide staining based flow cytometry (reference value: 4.72%); assay type: functional
HepG2 [14] = assay: Induction of apoptosis in human HepG2 cells assessed as late apoptotic cells at 5 uM incubated for 24 hrs by annexin -V/propidium iodide staining based flow cytometry (reference value: 4.72%); assay type: functional
HepG2 [15] = assay: Induction of apoptosis in human HepG2 cells assessed as downregulation of Bcl2 protein expression at 2.5 to 10 uM incubated for 24 hrs by Western blot analysis; assay type: functional, cell-based
Method in brief: (§2)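 HepG2 cells treated 24 h at several concentrations; NTCP, PARP, Bax, Bcl-2 and caspase-3 detected by western blot.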

HepG2 [16] = assay: Antiproliferative activity against human HepG2 cells assessed as inhibition of cell growth incubated for 72 hrs by MTT assay; assay type: functional, cell-based; conditions: HepG2, 72 h; method in brief: as §1
HepG2 [17] = assay: Induction of apoptosis in human HepG2 cells assessed as increase in caspase-3 cleavage at 2.5 to 10 uM incubated for 24 hrs by Western blot analysis; assay type: functional, cell-based; method in brief: as §2
HepG2 [18] = assay: Inhibition of NTCP protein expression in human HepG2 cells at 2.5 to 10 uM incubated for 24 hrs by western blot analysis; assay type: functional, cell-based; method in brief: as §2
HepG2 [19] = assay: Induction of apoptosis in human HepG2 cells assessed as early apoptotic cells at 10 uM incubated for 24 hrs by annexin -V/propidium iodide staining based flow cytometry (reference value: 2.23%); assay type: functional
HepG2 [20] = assay: Induction of apoptosis in human HepG2 cells assessed as upregulation of Bax protein expression at 2.5 to 10 uM incubated for 24 hrs by Western blot analysis; assay type: functional, cell-based; method in brief: as §2
HepG2 [21] = assay: Induction of apoptosis in human HepG2 cells assessed as increase in PARP cleavage at 2.5 to 10 uM incubated for 24 hrs by Western blot analysis; assay type: functional, cell-based; method in brief: as §2
[22] = target: T1, Hepatic sodium/bile acid cotransporter; assay: Inhibition of human recombinant NTCP expressed in CHO cells assessed as reduction in [3H]taurocholate uptake preincubated for 1 hr by radioactive scintillation counting method; assay type: cell-based

Row | SMILES | Activity (Hepatitis B virus [1]) | IC50 (HepG2 [2]) | Activity (Hepatitis B virus [3]) | other results
1 | O=C(CNC(=O)c1ccc(-c2ccccc2)cc1)N/N=C/c1ccc(OCc2cc3c(cc2Cl)OCO3)cc1 | 7.66 ng/mL | > 50 µM | 23.8 ng/mL | –
2 | O=C(COc1ccc(Cl)cc1)NCc1ccc(CNC(=O)COc2ccc(Cl)cc2)cc1 | – | 26.4 µM | – | –
3 | O=C(CNC(=O)c1cccnc1Cl)N/N=C/c1ccccc1OCc1cc2c(cc1Cl)OCO2 | 8.39 ng/mL | > 50 µM | 25.47 ng/mL | –
4 | CCN(CC)c1ccc(/C=N/NC(=O)CNC(=O)c2ccc(C)cc2)c(OCc2ccccc2Cl)c1 | 8.37 ng/mL | > 50 µM | 24.55 ng/mL | –
5 | N#Cc1ccc(C(=O)NCC(=O)N/N=C/c2ccccc2OCc2ccccc2Cl)cc1 | 8.33 ng/mL | > 50 µM | 25.22 ng/mL | –
6 | Cc1cc(OCCCS(C)(=O)=O)cc(C)c1-c1cccc(COc2ccc3c(c2)OC[C@H]3CC(=O)O)c1 | – | – | – | IC50 [4]: 2 µM
7 | O=C(CNC(=O)c1ccc(F)cc1)N/N=C/c1ccccc1OCc1ccccc1Cl | 5.03 ng/mL | 24.9 µM | 14.53 ng/mL | –
8 | Cc1sc(NC(=O)CCn2cnc3ccccc3c2=O)nc1-c1ccc(Cl)cc1 | – | 25.4 µM | – | –
9 | O=C(CNC(=O)c1ccc(F)cc1)N/N=C/c1ccccc1OCc1cc2c(cc1Cl)OCO2 | 3.98 ng/mL | 17.1 µM | 11.84 ng/mL | –
10 | C[C@H](NC(=O)COc1ccc(S(=O)(=O)N[C@H](C)c2ccccc2)cc1)c1ccccc1 | – | 35.7 µM | – | –
11 | Cc1ccc(C(=O)NCC(=O)N/N=C/c2ccc(OCc3cc4c(cc3Cl)OCO4)cc2)cc1 | 3.91 ng/mL | 14.9 µM | 11.47 ng/mL | –
12 | COc1ccccc1Oc1c(NS(=O)(=O)c2ccc(C(C)(C)C)cc2)nc(-c2ncccn2)nc1OCCO [BOSENTAN] | – | – | – | IC50 [5]: 30 µM
13 | Cc1cccc(CSCCNC(=O)CN(c2cccc(C(F)(F)F)c2)S(C)(=O)=O)c1 | – | 23.4 µM | – | –
14 | C[C@]1(C(=O)NCCOc2ccc(C3CCCCC3)cc2)CO[C@@H](c2ccccc2)OC1 | – | 32.9 µM | – | –
15 | Cc1ccc(C(=O)NCC(=O)N/N=C/c2ccccc2OCc2ccc(C#N)cc2)cc1 | 8.25 ng/mL | > 50 µM | 25.25 ng/mL | –
16 | CC(C)n1c(/C=C/C(O)CC(O)CC(=O)O)c(-c2ccc(F)cc2)c2ccccc21 (stereo unspecified) [FLUVASTATIN] | – | – | – | IC50 [6]: 40 µM
17 | CCN(CC)c1ccc(/C=N/NC(=O)CNC(=O)c2ccc(C#N)cc2)c(OCc2ccccc2Cl)c1 | 8.17 ng/mL | > 50 µM | 24.86 ng/mL | –
18 | Cc1ccc(C(=O)NCC(=O)N/N=C/c2ccc(OCc3ccccc3Cl)cc2)cc1 | 4.83 ng/mL | 28.1 µM | 14.29 ng/mL | –
19 | Cc1ccccc1OCC(=O)N/N=C/c1cccc(OCc2ccccc2)c1 | – | 18.6 µM | – | –

Row | SMILES | Activity (Hepatitis B virus [1]) | IC50 (HepG2 [2]) | Activity (Hepatitis B virus [3]) | other results
20 | CCN(CC)c1ccc(/C=N/NC(=O)CNC(=O)c2ccc(F)cc2)c(OCc2ccccc2Cl)c1 | 8.04 ng/mL | > 50 µM | 24.34 ng/mL | –
21 | COc1ccc(/C=N/NC(=O)CNC(=O)c2ccc(F)cc2)c(OCc2ccccc2Cl)c1 | 4.23 ng/mL | 15.7 µM | 13.07 ng/mL | –
22 | O=C(CNC(=O)c1cccnc1Cl)N/N=C/c1cccc(OCc2ccccc2Cl)c1 | 2.05 ng/mL | 3.1 µM | 6.43 ng/mL | inhibition (Hepatitis B virus [7]): Active
23 | Cc1ccc(C(=O)NCC(=O)N/N=C/c2ccccc2OCc2ccccc2Cl)cc1 | 3.95 ng/mL | 13.4 µM | 15.01 ng/mL | –
24 | O=C(CNC(=O)c1ccc(-c2ccccc2)cc1)N/N=C/c1ccccc1OCc1cc2c(cc1Cl)OCO2 | 7.72 ng/mL | > 50 µM | 24.07 ng/mL | –
25 | COc1ccc(/C=N/NC(=O)CNC(=O)c2ccc(C)cc2)c(OCc2ccccc2Cl)c1 | 7.94 ng/mL | > 50 µM | 23.53 ng/mL | –
26 | C[C@H](Cn1cnc2c(N)ncnc21)OCP(=O)(O)O [TENOFOVIR ANHYDROUS] | 1.72 ng/mL | – | 5.6 ng/mL | –
27 | COc1ccc(COc2ccccc2/C=N/NC(=O)CNC(=O)c2ccc(C)cc2)cc1 | 7.66 ng/mL | > 50 µM | 23.04 ng/mL | –
28 | O=C(CNC(=O)c1ccc(-c2ccccc2)cc1)N/N=C/c1ccccc1OCc1ccccc1Cl | 8.31 ng/mL | > 50 µM | 24.88 ng/mL | –
29 | Cc1cc(C)cc(OCC(=O)NCCNC(=O)COc2cc(C)cc(C)c2)c1 | – | 53.2 µM | – | –
30 | O=C(CNC(=O)c1cccnc1Cl)N/N=C/c1ccccc1OCc1ccccc1Cl | 4.08 ng/mL | 16.9 µM | 12.55 ng/mL | –
31 | Cc1ccc(C(=O)NCC(=O)N/N=C/c2ccccc2OCc2cc3c(cc2Cl)OCO3)cc1 | 1.93 ng/mL | 2.8 µM | 7.43 ng/mL | IC50 (HepG2 [8]): 1.2 µM; Activity (HepG2 [9]): Active; Activity (HepG2 [10]): 5.39%; Activity (HepG2 [11]): 30.48%; Activity (HepG2 [12]): 4.73%; inhibition (Hepatitis B virus [7]): Active; Activity (HepG2 [13]): 15.33%; Activity (HepG2 [14]): 21.66%; Activity (HepG2 [15]): Active; IC50 (HepG2 [16]): 0.9 µM; Activity (HepG2 [17]): Active; inhibition (HepG2 [18]): Active; Activity (HepG2 [19]): 5.99%; Activity (HepG2 [20]): Active; Activity (HepG2 [21]): Active
32 | O=C1CC(c2ccccc2)CC(=O)C1=CNCCN1CCN(C(=O)Cc2ccccc2)CC1 (stereo unspecified) | – | 70.2 µM | – | –
33 | COc1ccc(/C=N/NC(=O)CNC(=O)c2ccc(C#N)cc2)c(OCc2ccccc2Cl)c1 | 8.29 ng/mL | > 50 µM | 25.47 ng/mL | –
34 | Cc1ccc(C(=O)NCC(=O)N/N=C/c2ccccc2OCc2ccc(Cl)cc2)cc1 | 7.79 ng/mL | > 50 µM | 22.99 ng/mL | –
35 | CCCNS(=O)(=O)Nc1ncnc(OCCOc2ncc(Br)cn2)c1-c1ccc(Br)cc1 | – | – | – | IC50 [22]: 10 µM
36 | O=C(CNC(=O)c1cccnc1Cl)N/N=C/c1ccc(OCc2ccccc2Cl)cc1 | 2.48 ng/mL | 4.7 µM | 7.36 ng/mL | inhibition (Hepatitis B virus [7]): Active
37 | Cc1ccc(C(=O)NCC(=O)N/N=C/c2cccc(OCc3ccccc3Cl)c2)cc1 | 5.74 ng/mL | 47.5 µM | 18.09 ng/mL | –
38 | O=C(CNC(=O)c1cccnc1)N/N=C/c1ccc(OCc2cc3c(cc2Cl)OCO3)cc1 | 3.71 ng/mL | 10.1 µM | 11.45 ng/mL | –
